Key:
Canis familiaris [1] = experiment: Pharmacological activity for Blood pressure, -20% in anesthetized dog was determined after intravenous administration; format: functional, Canis lupus familiaris
How it was run: (§1)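 Anesthetized dogs; contractile force recorded by a left-ventricular Walton-Brodie strain gauge arch, heart rate from lead II EKG, plus blood pressure. Stabilized at least 30 min, then at least three iv doses given, one compound per animal, with return to basal between doses. Doses for +30% force, +15% rate and −20% BP were extrapolated from dose-response curves; geometric mean where repeated.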

Canis familiaris [2] = experiment: Pharmacological activity for heart rate +15% in anesthetized dog was determined after intravenous administration; format: functional, Canis lupus familiaris; how it was run: as §1
Canis familiaris [3] = experiment: Pharmacological activity for Contractile force, +30% in anesthetized dog was determined after intravenous administration; format: functional, Canis lupus familiaris; how it was run: as §1
Canis familiaris [4] = experiment: The change in cardiac contractile force was determined after 0.1 ug/kg iv administration in dog.; format: functional, Canis lupus familiaris, Heart
How it was run: (§2)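 Anesthetized dogs: a Walton-Brodie strain gauge arch sutured to the left ventricle recorded contractile force, and blood pressure was recorded, after at least 30 min stabilization. Isoproterenol 0.1 μg/kg iv was given to controls or to dogs pretreated with propranolol 0.5 mg/kg iv. The value is the % change from pre-dose control; N = 6 per group; means ± SE; Student's t test.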

Canis familiaris [5] = experiment: The change in mean arterial blood pressure was determined after 0.1 ug/kg iv administration in dog.; format: functional, Canis lupus familiaris; how it was run: as §2
Canis familiaris [6] = experiment: The heart rate was determined after 1.0 mg/kg administration with 20 mg/kg pentobarbital in the dog heart-lung preparation.; format: functional, Canis lupus familiaris
How it was run: (§3)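 Isolated dog heart-lung preparation from mongrel dogs of either sex (11–19 kg), anesthetized with sodium pentobarbital 35 mg/kg iv. A strain gauge arch on the right ventricle recorded contractile force, EKG lead II gave heart rate, a left atrial cannula and transducer gave LAP, and an extracorporeal flow meter gave aortic flow. Failure was induced by adding pentobarbital to the blood reservoir, then compound was added to the reservoir; readings at 10 min. Five preparations; means ± SE; ANOVA.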

Canis familiaris [7] = experiment: The cardiac contractile force was determined after 1.0 mg/kg administration with 20 mg/kg pentobarbital in the dog heart-lung preparation.; format: functional, Canis lupus familiaris; how it was run: as §3
Canis familiaris [8] = experiment: The cardiac output was determined after 1.0 mg/kg administration with 20 mg/kg pentobarbital in the dog heart-lung preparation.; format: functional, Canis lupus familiaris; how it was run: as §3
Canis familiaris [9] = experiment: The left atrial pressure was determined after 1.0 mg/kg administration with 20 mg/kg pentobarbital in the dog heart-lung preparation.; format: functional, Canis lupus familiaris, Cardiac atrium; how it was run: as §3
Canis familiaris [10] = experiment: The stroke volume was determined after 1.0 mg/kg administration with 20 mg/kg pentobarbital in the dog heart-lung preparation.; format: functional, Canis lupus familiaris; how it was run: as §3
Canis familiaris [11] = experiment: The stroke work was determined after 1.0 mg/kg administration with 20 mg/kg pentobarbital in the dog heart-lung preparation.; format: functional, Canis lupus familiaris; how it was run: as §3

Row | SMILES | Equieffective dose (Canis familiaris [1]) [mg/kg] | Equieffective dose (Canis familiaris [2]) [mg/kg] | Equieffective dose (Canis familiaris [3]) [mg/kg] | also measured
1 | CCc1[nH]c(O)nc1C(=O)c1ccc(SC)cc1 | 0.28 | 0.54 | 0.07 | –
2 | Cc1[nH]c(O)nc1C(=O)c1ccc(O)cc1 | 2.6 | 1.3 | 0.25 | –
3 | COc1ccc(C(=O)c2c(C)n(C)c(=O)n2C)cc1 | 2.6 | >10 | 4.7 | –
4 | Cc1[nH]c(O)nc1C(=O)c1ccc(Cl)c(Cl)c1 | 2.1 | 4 | 0.7 | –
5 | Cc1[nH]c(O)nc1C(=O)c1cccs1 | 2.5 | 5.4 | 0.28 | –
6 | O=C(c1c[nH]c(O)n1)c1cccs1 | 3.7 | >10 | 0.72 | –
7 | Cc1[nH]c(O)nc1C(=O)c1ccccc1O | 4.5 | >10 | 3.28 | –
8 | COc1ccc(C(=O)c2nc(O)n(C)c2C)cc1 | >10 | >10 | >10 | –
9 | COc1ccc(C(=O)c2[nH]c(O)nc2C)cc1OC | 2 | 1.05 | 0.4 | –
10 | Cc1nc(O)[nH]c1C(=O)c1ccc(N(C)C)cc1 | >3 | 2.2 | 0.36 | –
11 | Cc1[nH]c(O)nc1C(=O)c1ccc(N2CCCC2)cc1 | 4.5 | 8.5 | >10 | –
12 | Cc1[nH]c(O)nc1C(=O)c1ccccc1 | 2.55 | 1.55 | 0.23 | –
13 | CC(=O)n1c(C)c(C(=O)c2ccccc2)n(C(C)=O)c1=O | 6.5 | >10 | 3 | –
14 | Cc1[nH]c(O)nc1C(=O)c1ccc(N2CCOCC2)cc1 | 6.4 | >10 | 1.2 | –
15 | O=C(c1ccccc1)c1c[nH]c(O)n1 | 4.4 | 4 | 3.91 | –
16 | Cc1[nH]c(O)nc1C(=O)c1ccc(N2CCCCC2)cc1 | >10 | >10 | >10 | –
17 | CCc1[nH]c(O)nc1C(=O)c1ccc(OC)c(OC)c1 | 2.35 | >3 | 0.18 | –

Row | SMILES | Equieffective dose (Canis familiaris [1]) [mg/kg] | Equieffective dose (Canis familiaris [2]) [mg/kg] | Equieffective dose (Canis familiaris [3]) [mg/kg] | also measured
18 | CCc1[nH]c(O)nc1C(=O)c1ccc(OC)cc1 | 0.62 | 0.23 | 0.15 | –
19 | Cc1[nH]c(O)nc1C(=O)c1ccc(Cl)cc1 | 0.29 | 4 | 0.18 | –
20 | CCCc1[nH]c(O)nc1C(=O)c1ccc(SC)cc1 | 2.3 | 3 | 1.13 | –
21 | Cc1c(C(=O)c2ccc(N(C)C)cc2)n(C(=O)C(C)C)c(=O)n1C(=O)C(C)C | >10 | >10 | 2.45 | –
22 | CSc1ccc(C(=O)c2c[nH]c(O)n2)cc1 | – | 1.05 | 0.5 | –
23 | Cc1[nH]c(O)nc1C(=O)c1ccc(F)cc1 | 1.03 | >3 | 0.38 | –
24 | Cc1[nH]c(O)nc1C(=O)c1ccccc1Cl | 2.1 | 2.2 | 0.48 | –
25 | COc1ccc(C(=O)c2c[nH]c(O)n2)cc1 | 3.1 | 1.85 | 0.78 | –
26 | Cc1[nH]c(O)nc1C(=O)c1ccco1 | 0.72 | 3.3 | 1.05 | –
27 | O=C(c1c[nH]c(O)n1)c1ccco1 | 4.2 | 4.3 | 1.84 | –
28 | CCc1[nH]c(O)nc1C(=O)c1cccs1 | 1.6 | 1.45 | 0.41 | –
29 | Cc1nc(O)[nH]c1C(=O)c1ccc(N2CCN(C)CC2)cc1 | >10 | 9.1 | >10 | –
30 | CC(=O)n1c(C)c(C(=O)c2ccc(N(C)C)cc2)n(C(C)=O)c1=O | >3 | >3 | 0.36 | –
31 | CC(=O)n1c(C)c(C(=O)c2ccc(F)cc2)n(C(C)=O)c1=O | 2.5 | >8 | 1 | –
32 | CSc1ccc(C(=O)c2[nH]c(=O)[nH]c2C)cc1 [ENOXIMONE] | 0.55 | 1.5 | 0.12 | –
33 | CC(C)NCC(O)c1ccc(O)c(O)c1 (stereo not drawn) [ISOPROTERENOL] | – | – | – | Change (Canis familiaris [4]): 133%; Change (Canis familiaris [5]): -27%
34 | CCCC(C)C1(CC)C(=O)NC(=O)NC1=O (stereo not drawn) [PENTOBARBITAL] | – | – | – | Heart rate (Canis familiaris [6]): 133 beats min-1; Cardiac contractile force (Canis familiaris [7]): 32.2 g; Cardiac output (Canis familiaris [8]): 613 mL/min; Left atrial pressure (Canis familiaris [9]): 12.1 mmHg; Stroke volume (Canis familiaris [10]): 4.6 mL; Stroke work (Canis familiaris [11]): 3 g
